# Assay results: ChEMBL document CHEMBL5034008, “Diversity-Oriented A3-Macrocyclization for Studying Influences of Ring-Size and Shape of Cyclic Peptides: CD36 Receptor Modulators” (J Med Chem, 2021)
# Non-standard residues stand in square brackets, D forms with d. Residues, ends and D or L forms follow the SMILES beside them. ξ: configuration not given here. *: point of attachment. X1 = CCCCCCCCCCCCCCCC(=O)OCC(C*)OC(=O)CCCCCCCCCCCCCCC; ξC = NC(CS)C(=O)O
# Tests used:
# [1] = biological target: Platelet glycoprotein 4 (Mus musculus) (UniProt Q08857); experiment: Modulation of CD36 receptor in mouse RAW 264.7 cells assessed as inhibition of R-FSL-1-induced NO production pretreated for 30 mins followed by R-FSL-1 stimulation measured after 1140 min by fluorescence plate reader assay; type: cell-based; settings: RAW264.7, filed as modulator, time 1170.0 min
# Platelet glycoprotein 4 (Mus musculus), sequence (Q08857 whole entry): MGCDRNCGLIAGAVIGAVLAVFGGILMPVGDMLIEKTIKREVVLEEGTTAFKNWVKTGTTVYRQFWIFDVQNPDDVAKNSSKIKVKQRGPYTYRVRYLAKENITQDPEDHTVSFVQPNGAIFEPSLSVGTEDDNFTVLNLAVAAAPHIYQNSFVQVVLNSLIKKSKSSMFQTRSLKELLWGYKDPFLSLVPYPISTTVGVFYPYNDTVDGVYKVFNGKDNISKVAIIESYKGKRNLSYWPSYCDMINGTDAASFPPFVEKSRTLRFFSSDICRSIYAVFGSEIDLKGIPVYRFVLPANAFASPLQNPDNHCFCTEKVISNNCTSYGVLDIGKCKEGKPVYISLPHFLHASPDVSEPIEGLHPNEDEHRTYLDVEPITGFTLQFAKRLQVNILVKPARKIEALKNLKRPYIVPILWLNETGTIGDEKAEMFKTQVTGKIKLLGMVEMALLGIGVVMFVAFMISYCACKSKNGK
# Outline: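 RAW 264.7 cells seeded at 1.5 × 10^5 per well in DMEM with pen/strep. After 2 h, medium changed to DMEM with 0.2% BSA containing peptide. Cells stimulated with R-FSL-1 at 300 ng/mL for 19 h. Nitrite in 25 μL supernatant reacted with 0.5 μg 2,3-diaminonaphthalene in 50 mM phosphate pH 7.5, 15 min at room temperature in the dark, stopped with NaOH. Fluorescence read.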
# [2] = biological target: Platelet glycoprotein 4 (Mus musculus) (UniProt Q08857); experiment: Modulation of CD36 receptor in mouse RAW 264.7 cells assessed as inhibition of R-FSL-1-induced NO production at competitive receptor binding assay IC50 concentration pretreated for 30 mins followed by R-FSL-1 stimulation measured after 19 hrs by fluorescence plate reader assay relative to R-FSL-1; type: cell-based; set-up: scale not given: the % may be the effect or the level left
# [3] = biological target: Platelet glycoprotein 4 (Mus musculus) (UniProt Q08857); experiment: Modulation of CD36 receptor in mouse RAW 264.7 cells assessed as inhibition of R-FSL-1-induced TNFalpha production pretreated for 30 mins followed by R-FSL-1 stimulation measured after 4 hrs by ELISA; type: cell-based; settings: RAW264.7, filed as modulator, time 4.5 hrs
# Outline: (§1)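 RAW 264.7 cells seeded at 1.5 × 10^5 per well and weaned overnight in DMEM with 1% pen/strep. Medium then changed to DMEM with 0.2% BSA. Cells pretreated 30 min with peptide at 10^-7 M, with linear [azaTyr4]-GHRP-6 as reference. Stimulated with R-FSL-1 at 300 ng/mL for 4 h at 37 °C. TNF-α or CCL-2 in supernatant measured by ELISA. Inhibition % = (FSL-1 − treated)/(FSL-1 − basal) × 100.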
# [4] = biological target: Platelet glycoprotein 4 (Mus musculus) (UniProt Q08857); experiment: Modulation of CD36 receptor in mouse RAW 264.7 cells assessed as inhibition of R-FSL-1-induced TNFalpha production at competitive receptor binding assay IC50 concentration pretreated for 30 mins followed by R-FSL-1 stimulation measured after 19 hrs by ELISA relative to R-FSL-1; type: cell-based; set-up: scale not given: the % may be the effect or the level left; settings: RAW264.7, time 19.5 hrs
# [5] = biological target: Platelet glycoprotein 4 (Mus musculus) (UniProt Q08857); experiment: Modulation of CD36 receptor in mouse RAW 264.7 cells assessed as inhibition of R-FSL-1-induced CCL-2 production pretreated for 30 mins followed by R-FSL-1 stimulation measured after 4 hrs by ELISA; type: cell-based; settings: RAW264.7, filed as modulator, time 4.5 hrs; outline: as §1
# [6] = biological target: Platelet glycoprotein 4 (Mus musculus) (UniProt Q08857); experiment: Modulation of CD36 receptor in mouse RAW 264.7 cells assessed as inhibition of R-FSL-1-induced CCl-2 production at competitive receptor binding assay IC50 concentration pretreated for 30 mins followed by R-FSL-1 stimulation measured after 19 hrs by ELISA relative to R-FSL-1; type: cell-based; set-up: scale not given: the % may be the effect or the level left
# [7] = biological target: Platelet glycoprotein 4 (Mus musculus) (UniProt Q08857); experiment: Modulation of CD36 receptor in mouse BMA3.1A7 cells assessed as inhibition of R-FSL-1-induced IL-1beta production […] measured after 4 hrs by ELISA; type: cell-based; settings: filed as modulator, time 4.5 hrs
# [8] = biological target: Platelet glycoprotein 4 (Mus musculus) (UniProt Q08857); experiment: Modulation of CD36 receptor in mouse BMA3.1A7 cells assessed as inhibition of R-FSL-1-induced IL-1beta production at competitive receptor binding assay IC50 concentration pretreated for 30 mins followed by R-FSL-1 stimulation measured after 4 hrs by ELISA relative to R-FSL-1; type: cell-based; set-up: scale not given: the % may be the effect or the level left; settings: time 4.5 hrs
# [9] = biological target: Platelet glycoprotein 4 (Rattus norvegicus, UniProt Q07969); experiment: Displacement of [125I]-Tyr-Bpa-Ala-hexarelin from rat CD36 receptor in heart tissue membrane incubated for 60 mins by competitive receptor binding assay; type: cell membranes
# Platelet glycoprotein 4, sequence (Q07969 whole entry): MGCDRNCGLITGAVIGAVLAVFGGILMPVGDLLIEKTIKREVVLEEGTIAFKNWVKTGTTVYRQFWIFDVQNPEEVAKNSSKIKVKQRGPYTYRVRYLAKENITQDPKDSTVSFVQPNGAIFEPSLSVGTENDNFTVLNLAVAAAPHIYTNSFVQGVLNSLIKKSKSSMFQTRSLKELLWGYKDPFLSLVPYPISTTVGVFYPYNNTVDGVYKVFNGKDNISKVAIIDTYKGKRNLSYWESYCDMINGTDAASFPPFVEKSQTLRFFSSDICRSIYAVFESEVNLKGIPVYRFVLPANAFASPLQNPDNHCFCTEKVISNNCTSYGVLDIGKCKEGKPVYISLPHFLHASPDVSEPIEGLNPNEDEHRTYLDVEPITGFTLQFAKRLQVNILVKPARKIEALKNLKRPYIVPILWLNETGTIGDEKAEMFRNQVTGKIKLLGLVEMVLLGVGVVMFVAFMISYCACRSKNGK
# Outline: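 Rat heart membranes (50 μg) incubated in the dark with 250,000 cpm [125I]-Tyr-Bpa-Ala-hexarelin in 50 mM Tris-HCl pH 7.4, 2 mM EGTA, 0.05% bacitracin, with competitor at 0.1–10 μM; hexarelin as reference. Nonspecific binding defined with 50 μM peptide. 60 min at 22 °C, then UV photolysis at 365 nm for 15 min at 4 °C. Pellets resolved on 7.5% SDS-PAGE.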
# [10] = RAW264.7, filed as modulator, time 19.5 hrs
SMILES,Activity [1] [µM],"Activity ([2]; RAW264.7, time 1170.0 min) [%]",Activity [3] [pmol],Activity [4] [%],Activity [5] [pmol],"Activity ([6]; RAW264.7, time 19.5 hrs) [%]",Activity [7] [pmol],Activity [8] [%],IC50 [9] [µM],"Activity ([2]; RAW264.7, filed as modulator, time 1170.0 min) [%]","Activity [6, 10] [%]",Activity ([8]; filed as modulator) [%]
C=CCN1CC#CCN(NC(=O)[C@H](C)N)S(=O)(=O)N[C@H](Cc2c[nH]c3ccccc23)C(=O)N[C@@H](C)C(=O)N[C@@H](Cc2c[nH]c3ccccc23)C(=O)N[C@H](Cc2ccccc2)C(=O)N[C@H](C(N)=O)CCCC1,2.74,4,5120,-4,969,15,378,6,10.2,,,
C=CCN1CC#CCN(NC(=O)[C@H](C)N)C(=O)N[C@@H](C)C(=O)N[C@@H](Cc2c[nH]c3ccccc23)C(=O)N[C@H](Cc2ccccc2)C(=O)N[C@H](C(N)=O)CCC1,2.81,0,4760,5,1030,8,381,9,22.8,,,
C[C@H](N)C(=O)NN1C/C=C\CN(CC2CC2)CCCC[C@@H](C(N)=O)NC(=O)[C@@H](Cc2ccccc2)NC(=O)[C@H](Cc2c[nH]c3ccccc23)NC(=O)[C@H](C)NC(=O)[C@@H](Cc2c[nH]c3ccccc23)NC1=O,2.57,12,4820,3,903,23,312,9,9.05,,,
CCCCCCCCCCCCCCCC(=O)OCC(CSCC(N)C(=O)NCC(=O)N[C@@H](CC(=O)O)C(=O)N1CCC[C@H]1C(=O)N[C@@H](CCCCN)C(=O)N[C@@H](Cc1cnc[nH]1)C(=O)N1CCC[C@H]1C(=O)N[C@@H](CCCCN)C(=O)N[C@@H](CO)C(=O)N[C@@H](Cc1ccccc1)C(=O)O)OC(=O)CCCCCCCCCCCCCCC (some centres undefined) (H-[ξC](X1)GDPKHPKSF-OH),2.82,,4970,,1100,,410,,,,,
C=CCN1CC#CCN(NC(=O)[C@H](C)N)C(=O)N[C@H](Cc2c[nH]c3ccccc23)C(=O)N[C@@H](C)C(=O)N[C@@H](Cc2c[nH]c3ccccc23)C(=O)N[C@H](Cc2ccccc2)C(=O)N[C@H](C(N)=O)CCC1,2.52,15,4650,8,971,15,411,0,13.1,,,
CCCN1CC#CCN(NC(=O)[C@H](C)N)C(=O)N[C@H](Cc2c[nH]c3ccccc23)C(=O)N[C@@H](C)C(=O)N[C@@H](Cc2c[nH]c3ccccc23)C(=O)N[C@H](Cc2ccccc2)C(=O)N[C@H](C(N)=O)CCCC1,2.75,4,4460,12,918,13,313,29,1.86,,,
C=CCN1CC#CCN(NC(=O)[C@H](C)N)C(=O)N[C@@H](C)C(=O)N[C@@H](Cc2c[nH]c3ccccc23)C(=O)N[C@H](Cc2ccccc2)C(=O)N[C@H](C(N)=O)CCCC1,2.3,,3840,27,758,39,291,35,,25,,
C=CCN1CC#CCN(NC(=O)[C@H](C)N)C(=O)N[C@@H](C)C(=O)N[C@@H](Cc2c[nH]c3ccccc23)C(=O)N[C@H](Cc2ccccc2)C(=O)N[C@H](C(N)=O)CC1,2.51,15,4850,3,954,17,389,6,10.2,,,
C=CCN1CC#CCN(NC(=O)[C@H](C)N)C(=O)N[C@H](Cc2c[nH]c3ccccc23)C(=O)N[C@@H](C)C(=O)N[C@@H](Cc2c[nH]c3ccccc23)C(=O)N[C@H](Cc2ccccc2)C(=O)N[C@H](C(N)=O)CCCC1,2.11,35,3940,25,672,,253,,0.1,,50,46
CCCN1CCCC[C@@H](C(N)=O)NC(=O)[C@@H](Cc2ccccc2)NC(=O)[C@H](Cc2c[nH]c3ccccc23)NC(=O)[C@H](C)NC(=O)[C@@H](Cc2c[nH]c3ccccc23)NC(=O)N(NC(=O)[C@H](C)N)CCCC1,2.08,36,4110,21,802,34,312,29,2.26,,,
C=CCN1CC#CCN(NC(=O)[C@H](C)NC(C)=O)C(=O)N[C@H](Cc2c[nH]c3ccccc23)C(=O)N[C@@H](C)C(=O)N[C@@H](Cc2c[nH]c3ccccc23)C(=O)N[C@H](Cc2ccccc2)C(=O)N[C@H](C(N)=O)CCCC1,2.35,23,4040,22,707,,304,32,,,45,
C=CCN1CC#CCN(NC(=O)[C@H](C)N)C(=O)N[C@H](Cc2c[nH]c3ccccc23)C(=O)N[C@@H](C)C(=O)N[C@@H](Cc2c[nH]c3ccccc23)C(=O)N[C@H](Cc2ccccc2)C(=O)N[C@H](C(N)=O)CC1,2.26,27,4180,19,857,28,271,,4.75,,,41
C=CCN1CC#CCN(NC(C)=O)C(=O)N[C@H](Cc2c[nH]c3ccccc23)C(=O)N[C@@H](C)C(=O)N[C@@H](Cc2c[nH]c3ccccc23)C(=O)N[C@H](Cc2ccccc2)C(=O)N[C@H](C(N)=O)CCCC1,2.45,18,4560,10,785,36,351,18,,,,
